Calls of active or inactive are those of the source. The calls are words filed in the database; no cut-off is given here.
Assays:
[1] = test system: HT-29; assay: Cytotoxicity against human HT-29 cells after 96 hrs by SRB assay; format: functional, cell-based; settings: HT-29, 96 h
[2] = test system: 8505C; assay: Selectivity index, ratio of IC50 for human fibroblast to IC50 for human 8505C cells
Method in brief: (§1)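 The selectivity index was calculated as the IC50 on human fibroblasts divided by the IC50 on the corresponding tumor cell line.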

[3] = test system: HCT-116; assay: Cytotoxicity against human HCT116 cells after 96 hrs by SRB assay; format: functional, cell-based; settings: HCT-116, 96 h
[4] = test system: MCF7; assay: Cytotoxicity against human MCF7 cells after 96 hrs by SRB assay; format: functional, cell-based; settings: MCF7, 96 h
[5] = test system: A-431; assay: Cytotoxicity against human A431 cells after 96 hrs by SRB assay; format: functional, cell-based; settings: A-431, 96 h
[6] = test system: 8505C; assay: Cytotoxicity against human 8505C cells after 96 hrs by SRB assay; format: functional, cell-based
[7] = test system: SW-1736; assay: Cytotoxicity against human SW1736 cells after 96 hrs by SRB assay; format: functional, cell-based; settings: SW-1736, 96 h
[8] = test system: HT-29; assay: Selectivity index, ratio of IC50 for human fibroblast to IC50 for human HT-29 cells; method in brief: as §1
[9] = test system: A549; assay: Induction of apoptosis in human A549 cells assessed as DNA fragmentation at equitoxic IC90 after 24 hrs by agarose gel electrophoresis
[10] = test system: A2780; assay: Selectivity index, ratio of IC50 for human fibroblast to IC50 for human A2780 cells; method in brief: as §1
[11] = test system: MCF7; assay: Selectivity index, ratio of IC50 for human fibroblast to IC50 for human MCF7 cells; method in brief: as §1
[12] = Cytotoxicity against human Liposarcoma cells after 96 hrs by SRB assay; format: functional, cell-based
[13] = test system: A549; assay: Selectivity index, ratio of IC50 for human fibroblast to IC50 for human A549 cells; method in brief: as §1
[14] = test system: DLD-1; assay: Cytotoxicity against human DLD1 cells after 96 hrs by SRB assay; format: functional, cell-based; settings: DLD-1, 96 h
[15] = test system: DLD-1; assay: Selectivity index, ratio of IC50 for human fibroblast to IC50 for human DLD1 cells; method in brief: as §1
[16] = Cytotoxicity against human fibroblast after 96 hrs by SRB assay; format: cell-based
[17] = Selectivity index, ratio of IC50 for human fibroblast to IC50 for human SW1736 cells; method in brief: as §1
[18] = test system: A-431; assay: Selectivity index, ratio of IC50 for human fibroblast to IC50 for human A431 cells; method in brief: as §1
[19] = test system: FaDu; assay: Cytotoxicity against human FADU cells after 96 hrs by SRB assay; format: functional, cell-based
[20] = Cytotoxicity against human 518A2 cells after 96 hrs by SRB assay; format: functional, cell-based; settings: 518A2, 96 h
[21] = test system: HCT-8; assay: Cytotoxicity against human HCT8 cells after 96 hrs by SRB assay; format: functional, cell-based; settings: HCT-8, 96 h
[22] = Selectivity index, ratio of IC50 for human fibroblast to IC50 for human A253 cells; method in brief: as §1
[23] = Selectivity index, ratio of IC50 for human fibroblast to IC50 for human Liposarcoma cells; method in brief: as §1
[24] = test system: HCT-116; assay: Selectivity index, ratio of IC50 for human fibroblast to IC50 for human HCT116 cells; method in brief: as §1
[25] = Cytotoxicity against human A253 cells after 96 hrs by SRB assay; format: functional, cell-based; settings: A253, 96 h
[26] = test system: HCT-8; assay: Selectivity index, ratio of IC50 for human fibroblast to IC50 for human HCT8 cells; method in brief: as §1
[27] = test system: A549; assay: Cytotoxicity against human A549 cells after 96 hrs by SRB assay; format: functional, cell-based; settings: A549, 96 h
[28] = test system: SW480; assay: Selectivity index, ratio of IC50 for human fibroblast to IC50 for human SW480 cells; method in brief: as §1
[29] = test system: A2780; assay: Cytotoxicity against human A2780 cells after 96 hrs by SRB assay; format: functional, cell-based; settings: A2780, 96 h
[30] = Selectivity index, ratio of IC50 for human fibroblast to IC50 for human 518A2 cells; method in brief: as §1
[31] = test system: FaDu; assay: Selectivity index, ratio of IC50 for human fibroblast to IC50 for human FADU cells; method in brief: as §1
[32] = test system: SW480; assay: Cytotoxicity against human SW480 cells after 96 hrs by SRB assay; format: functional, cell-based; settings: SW480, 96 h
[33] = Cytotoxicity against human fibroblast at 100 uM after 96 hrs by SRB assay; format: cell-based
[34] = test system: A549; assay: Induction of apoptosis in human A549 cells assessed as caspase3/7 activation at equitoxic IC90 after 6 hrs; format: functional, cell-based
[35] = test system: A549; assay: Induction of apoptosis in human A549 cells assessed as caspase3/7 activation at equitoxic IC90 after 2 hrs; format: functional, cell-based

SMILES	IC50 [1] [µM]	Ratio IC50 [2]	IC50 [3] [µM]	IC50 [4] [µM]	IC50 [5] [µM]	IC50 [6] [µM]	IC50 [7] [µM]	Ratio IC50 [8]	Activity [9]	Ratio IC50 [10]	Ratio IC50 [11]	IC50 [12] [µM]	Ratio IC50 [13]	IC50 [14] [µM]	Ratio IC50 [15]	IC50 [16] [µM]	Ratio IC50 [17]	Ratio IC50 [18]	IC50 [19] [µM]	IC50 [20] [µM]	other results
C=C(C)[C@@H]1CC[C@]2(COC(=O)NCC)CC[C@]3(C)[C@H](CC[C@@H]4[C@@]5(C)CC[C@H](OC(=O)NCC)C(C)(C)[C@@H]5CC[C@]43C)[C@@H]12 [BIS(ETHYLCARBAMATE)BETULIN]	6.2	>10.65	3.84	17.7	6.08	9.39	3.6	>16.13	Active	>22.88	>5.65	12	>34.36	8.32	>12.02	> 100	>26.32	>16.45	7.88	8.18	IC50 [21]: 3.91 µM; Ratio IC50 [22]: >10.3; Ratio IC50 [23]: >8.31; Ratio IC50 [24]: >26.04; IC50 [25]: 9.71 µM; Ratio IC50 [26]: >25.58; IC50 [27]: 2910 nM; Ratio IC50 [28]: >36.1; IC50 [29]: 4.37 µM; Ratio IC50 [30]: >12.22; Ratio IC50 [31]: >12.69; IC50 [32]: 2770 nM; Activity [33]: Non-toxic
C=C(C)[C@@H]1CC[C@]2(COC(C)=O)CC[C@]3(C)[C@H](CC[C@@H]4[C@@]5(C)CC[C@H](OC(=O)NCC)C(C)(C)[C@@H]5CC[C@]43C)[C@@H]12	5.07	4.82	4.3	5.98	5	5.05	3.15	4.8	Active	5.69	4.07	5.35	14.41	6.93	3.52	24.4	7.73	4.87	4.62	5.12	IC50 [21]: 3.99 µM; Ratio IC50 [22]: 4.99; Ratio IC50 [23]: 4.55; Activity [34]: Active; Ratio IC50 [24]: 5.67; Activity [35]: Active; IC50 [25]: 4.88 µM; Ratio IC50 [26]: 6.2; IC50 [27]: 1690 nM; Ratio IC50 [28]: 13.76; IC50 [29]: 4.28 µM; Ratio IC50 [30]: 4.76; Ratio IC50 [31]: 5.39; IC50 [32]: 1770 nM

Source: ChEMBL document CHEMBL1155488, “Carbamate derivatives of betulinic acid and betulin with selective cytotoxic activity” (Bioorg Med Chem Lett, 2010)
